Laboratory results from ChEMBL document CHEMBL3046951, “Volatile constituents from the leaves of Callicarpa japonica Thunb. and their antibacterial activities” (2004).

Assays:
Assay type in all cases: functional
Bacillus cereus [1] = experiment: Antimicrobial activity against Bacillus cereus ATCC 11778 assessed as growth inhibition rate at 12 mg/l after 72 hr by spectrophotometry; conditions: ATCC 11778, 72 h, read-out: GI
Procedure, shortened: (§1)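 Pure volatile compounds (purity >95%; one at 90%) were tested against B. cereus ATCC 11778. The strain was grown at 30 °C in nutrient broth for 24 h, then subcultured for 18 h. Optical density was read in a Bioscreen C every 24 h for 72 h, with 10% Tween 80 as the control.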

Listeria monocytogenes [2] = experiment: Antimicrobial activity against Listeria monocytogenes ATCC 19111 assessed as growth inhibition rate at 12 mg/l after 72 hr by spectrophotometry; conditions: ATCC 19111, 72 h, read-out: GI
Procedure, shortened: (§2)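 L. monocytogenes was grown at 30 °C in tryptic soy broth, subcultured for 18 h, and exposed to pure volatile compounds (>95% purity). Growth was followed by Bioscreen C optical density every 24 h for 72 h against a 10% Tween 80 control.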

Vibrio parahaemolyticus [3] = experiment: Antimicrobial activity against Vibrio parahaemolyticus ATCC 33844 assessed as growth inhibition rate at 1.2 mg/l after 72 hr by spectrophotometry; conditions: ATCC 33844, 72 h, read-out: GI
Procedure, shortened: (§3)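 Authentic volatiles (>95% purity; 2,4-heptadienal 90%) tested against 18 h subcultures. Growth media: E. coli O157:H7 and S. aureus in tryptic soy broth at 37 °C; L. monocytogenes in tryptic soy broth at 30 °C; V. parahaemolyticus in tryptic soy broth + 3% NaCl at 37 °C; S. typhimurium in nutrient broth at 30 °C. Bioscreen C OD every 24 h for 72 h versus 10% Tween 80 control.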

Bacillus cereus [4] = experiment: Antimicrobial activity against Bacillus cereus ATCC 11778 assessed as growth inhibition rate at 0.24 mg/l after 72 hr by spectrophotometry; conditions: ATCC 11778, 72 h, read-out: GI; procedure, shortened: as §1
Listeria monocytogenes [5] = experiment: Antimicrobial activity against Listeria monocytogenes ATCC 19111 assessed as growth inhibition rate at 0.24 mg/l after 72 hr by spectrophotometry; conditions: ATCC 19111, 72 h, read-out: GI; procedure, shortened: as §2
Salmonella typhimurium [6] = experiment: Antimicrobial activity against Salmonella enterica subsp. enterica serovar Typhimurium ATCC 14028 assessed as growth inhibition rate at 0.03 mg/l after 72 hr by spectrophotometry; conditions: ATCC 14028, 72 h, read-out: GI
Procedure, shortened: (§4)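 Salmonella Typhimurium ATCC 14028 grown in nutrient broth at 30 °C, precultured 24 h, then subcultured 1:100 for 18 h before testing. Single volatile compounds (>95% pure) were added. OD was read every 24 h over 72 h in a Bioscreen C, with 10% Tween 80 as the comparison control.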

Bacillus cereus [7] = experiment: Antimicrobial activity against Bacillus cereus ATCC 11778 assessed as growth inhibition rate at 2.4 mg/l after 72 hr by spectrophotometry; conditions: ATCC 11778, 72 h, read-out: GI; procedure, shortened: as §1
Salmonella typhimurium [8] = experiment: Antimicrobial activity against Salmonella enterica subsp. enterica serovar Typhimurium ATCC 14028 assessed as growth inhibition rate at 24 mg/l after 72 hr by spectrophotometry; conditions: ATCC 14028, 72 h, read-out: GI; procedure, shortened: as §4
Escherichia coli [9] = experiment: Antimicrobial activity against Escherichia coli O157:H7 ATCC 43894 assessed as growth inhibition rate at 1.2 mg/l after 72 hr by spectrophotometry; conditions: O157:H7 ATCC 43894, 72 h, read-out: GI
Listeria monocytogenes [10] = experiment: Antimicrobial activity against Listeria monocytogenes ATCC 19111 assessed as growth inhibition rate at 0.03 mg/l after 72 hr by spectrophotometry; conditions: ATCC 19111, 72 h, read-out: GI; procedure, shortened: as §2
Escherichia coli [11] = experiment: Antimicrobial activity against Escherichia coli O157:H7 ATCC 43894 assessed as growth inhibition rate at 0.03 mg/l after 72 hr by spectrophotometry; conditions: O157:H7 ATCC 43894, 72 h, read-out: GI
Vibrio parahaemolyticus [12] = experiment: Antimicrobial activity against Vibrio parahaemolyticus ATCC 33844 assessed as growth inhibition rate at 12 mg/l after 72 hr by spectrophotometry; conditions: ATCC 33844, 72 h, read-out: GI
Staphylococcus aureus [13] = experiment: Antimicrobial activity against Staphylococcus aureus ATCC 25923 assessed as growth inhibition rate at 12 mg/l after 72 hr by spectrophotometry; conditions: ATCC 25923, 72 h, read-out: GI
Bacillus cereus [14] = experiment: Antimicrobial activity against Bacillus cereus ATCC 11778 assessed as growth inhibition rate at 1.2 mg/l after 72 hr by spectrophotometry; conditions: ATCC 11778, 72 h, read-out: GI
Procedure, shortened: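 Pure volatile compounds (>95% purity; 2,4-heptadienal 90%) identified in the leaf extract were tested against B. cereus ATCC 11778 in nutrient broth at 30 °C. The inoculum was grown 24 h, then subcultured (0.1 mL into 9.9 mL) for 18 h. Optical density was read in a Bioscreen C every 24 h for 72 h against a 10% Tween 80 control.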

Vibrio parahaemolyticus [15] = experiment: Antimicrobial activity against Vibrio parahaemolyticus ATCC 33844 assessed as growth inhibition rate at 0.24 mg/l after 72 hr by spectrophotometry; conditions: ATCC 33844, 72 h, read-out: GI
Staphylococcus aureus [16] = experiment: Antimicrobial activity against Staphylococcus aureus ATCC 25923 assessed as growth inhibition rate at 0.24 mg/l after 72 hr by spectrophotometry; conditions: ATCC 25923, 72 h, read-out: GI
Vibrio parahaemolyticus [17] = experiment: Antimicrobial activity against Vibrio parahaemolyticus ATCC 33844 assessed as growth inhibition rate at 24 mg/l after 72 hr by spectrophotometry; conditions: ATCC 33844, 72 h, read-out: GI
Salmonella typhimurium [18] = experiment: Antimicrobial activity against Salmonella enterica subsp. enterica serovar Typhimurium ATCC 14028 assessed as growth inhibition rate at 12 mg/l after 72 hr by spectrophotometry; conditions: ATCC 14028, 72 h, read-out: GI; procedure, shortened: as §4
Bacillus cereus [19] = experiment: Antimicrobial activity against Bacillus cereus ATCC 11778 assessed as growth inhibition rate at 0.03 mg/l after 72 hr by spectrophotometry; conditions: ATCC 11778, 72 h, read-out: GI; procedure, shortened: as §1
Vibrio parahaemolyticus [20] = experiment: Antimicrobial activity against Vibrio parahaemolyticus ATCC 33844 assessed as growth inhibition rate at 0.03 mg/l after 72 hr by spectrophotometry; conditions: ATCC 33844, 72 h, read-out: GI
Staphylococcus aureus [21] = experiment: Antimicrobial activity against Staphylococcus aureus ATCC 25923 assessed as growth inhibition rate at 2.4 mg/l after 72 hr by spectrophotometry; conditions: ATCC 25923, 72 h, read-out: GI
Listeria monocytogenes [22] = experiment: Antimicrobial activity against Listeria monocytogenes ATCC 19111 assessed as growth inhibition rate at 1.2 mg/l after 72 hr by spectrophotometry; conditions: ATCC 19111, 72 h, read-out: GI; procedure, shortened: as §3
Staphylococcus aureus [23] = experiment: Antimicrobial activity against Staphylococcus aureus ATCC 25923 assessed as growth inhibition rate at 0.03 mg/l after 72 hr by spectrophotometry; conditions: ATCC 25923, 72 h, read-out: GI
Bacillus cereus [24] = experiment: Antimicrobial activity against Bacillus cereus ATCC 11778 assessed as growth inhibition rate at 24 mg/l after 72 hr by spectrophotometry; conditions: ATCC 11778, 72 h, read-out: GI; procedure, shortened: as §1
Listeria monocytogenes [25] = experiment: Antimicrobial activity against Listeria monocytogenes ATCC 19111 assessed as growth inhibition rate at 2.4 mg/l after 72 hr by spectrophotometry; conditions: ATCC 19111, 72 h, read-out: GI; procedure, shortened: as §2
Vibrio parahaemolyticus [26] = experiment: Antimicrobial activity against Vibrio parahaemolyticus ATCC 33844 assessed as growth inhibition rate at 2.4 mg/l after 72 hr by spectrophotometry; conditions: ATCC 33844, 72 h, read-out: GI
Escherichia coli [27] = experiment: Antimicrobial activity against Escherichia coli O157:H7 ATCC 43894 assessed as growth inhibition rate at 24 mg/l after 72 hr by spectrophotometry; conditions: O157:H7 ATCC 43894, 72 h, read-out: GI
Listeria monocytogenes [28] = experiment: Antimicrobial activity against Listeria monocytogenes ATCC 19111 assessed as growth inhibition rate at 24 mg/l after 72 hr by spectrophotometry; conditions: ATCC 19111, 72 h, read-out: GI; procedure, shortened: as §2
Staphylococcus aureus [29] = experiment: Antimicrobial activity against Staphylococcus aureus ATCC 25923 assessed as growth inhibition rate at 1.2 mg/l after 72 hr by spectrophotometry; conditions: ATCC 25923, 72 h, read-out: GI; procedure, shortened: as §3
Staphylococcus aureus [30] = experiment: Antimicrobial activity against Staphylococcus aureus ATCC 25923 assessed as growth inhibition rate at 24 mg/l after 72 hr by spectrophotometry; conditions: ATCC 25923, 72 h, read-out: GI
Salmonella typhimurium [31] = experiment: Antimicrobial activity against Salmonella enterica subsp. enterica serovar Typhimurium ATCC 14028 assessed as growth inhibition rate at 2.4 mg/l after 72 hr by spectrophotometry; conditions: ATCC 14028, 72 h, read-out: GI; procedure, shortened: as §4
Salmonella typhimurium [32] = experiment: Antimicrobial activity against Salmonella enterica subsp. enterica serovar Typhimurium ATCC 14028 assessed as growth inhibition rate at 1.2 mg/l after 72 hr by spectrophotometry; conditions: ATCC 14028, 72 h, read-out: GI; procedure, shortened: as §3
Escherichia coli [33] = experiment: Antimicrobial activity against Escherichia coli O157:H7 ATCC 43894 assessed as growth inhibition rate at 0.24 mg/l after 72 hr by spectrophotometry; conditions: O157:H7 ATCC 43894, 72 h, read-out: GI
Escherichia coli [34] = experiment: Antimicrobial activity against Escherichia coli O157:H7 ATCC 43894 assessed as growth inhibition rate at 12 mg/l after 72 hr by spectrophotometry; conditions: O157:H7 ATCC 43894, 72 h, read-out: GI
Salmonella typhimurium [35] = experiment: Antimicrobial activity against Salmonella enterica subsp. enterica serovar Typhimurium ATCC 14028 assessed as growth inhibition rate at 0.24 mg/l after 72 hr by spectrophotometry; conditions: ATCC 14028, 72 h, read-out: GI; procedure, shortened: as §4
Escherichia coli [36] = experiment: Antimicrobial activity against Escherichia coli O157:H7 ATCC 43894 assessed as growth inhibition rate at 2.4 mg/l after 72 hr by spectrophotometry; conditions: O157:H7 ATCC 43894, 72 h, read-out: GI

## C[C@@H]1CC[C@@H]2[C@@H]1[C@H]1[C@@H](CC[C@]2(C)O)C1(C)C [(-)-EPIGLOBULOL]
Bacillus cereus [1]
  inhibition of growth at 12 µg/mL: 63.6%
Listeria monocytogenes [2]
  inhibition of growth at 12 µg/mL: 92%
Vibrio parahaemolyticus [3]
  inhibition of growth at 1.2 µg/mL: 11.1%
Bacillus cereus [4]
  inhibition of growth at 0.24 µg/mL: 8.2%
Listeria monocytogenes [5]
  inhibition of growth at 0.24 µg/mL: 6.1%
Salmonella typhimurium [6]
  inhibition of growth at 0.03 µg/mL: 2.2%
Bacillus cereus [7]
  inhibition of growth at 2.4 µg/mL: 18.6%
Salmonella typhimurium [8]
  inhibition of growth at 24 µg/mL: 58.1%
Escherichia coli [9]
  inhibition of growth at 1.2 µg/mL: 0.9%
Listeria monocytogenes [10]
  inhibition of growth at 0.03 µg/mL: 5.8%
Escherichia coli [11]
  inhibition of growth at 0.03 µg/mL: 0.3%
Vibrio parahaemolyticus [12]
  inhibition of growth at 12 µg/mL: 61.2%
Staphylococcus aureus [13]
  inhibition of growth at 12 µg/mL: 99.4%
Bacillus cereus [14]
  inhibition of growth at 1.2 µg/mL: 13.9%
Vibrio parahaemolyticus [15]
  inhibition of growth at 0.24 µg/mL: 11.4%
Staphylococcus aureus [16]
  inhibition of growth at 0.24 µg/mL: 2.6%
Vibrio parahaemolyticus [17]
  inhibition of growth at 24 µg/mL: 65.8%
Salmonella typhimurium [18]
  inhibition of growth at 12 µg/mL: 39.1%
Bacillus cereus [19]
  inhibition of growth at 0.03 µg/mL: 0.6%
Vibrio parahaemolyticus [20]
  inhibition of growth at 0.03 µg/mL: 3.1%
Staphylococcus aureus [21]
  inhibition of growth at 2.4 µg/mL: 5.9%
Listeria monocytogenes [22]
  inhibition of growth at 1.2 µg/mL: 8.2%
Staphylococcus aureus [23]
  inhibition of growth at 0.03 µg/mL: 1.7%
Bacillus cereus [24]
  inhibition of growth at 24 µg/mL: 95.7%
Listeria monocytogenes [25]
  inhibition of growth at 2.4 µg/mL: 10.1%
Vibrio parahaemolyticus [26]
  inhibition of growth at 2.4 µg/mL: 11.7%
Escherichia coli [27]
  inhibition of growth at 24 µg/mL: 26.3%
Listeria monocytogenes [28]
  inhibition of growth at 24 µg/mL: 94.3%
Staphylococcus aureus [29]
  inhibition of growth at 1.2 µg/mL: 5.8%
Staphylococcus aureus [30]
  inhibition of growth at 24 µg/mL: 99.6%
Salmonella typhimurium [31]
  inhibition of growth at 2.4 µg/mL: 4.9%
Salmonella typhimurium [32]
  inhibition of growth at 1.2 µg/mL: 4.4%
Escherichia coli [33]
  inhibition of growth at 0.24 µg/mL: 0.7%
Escherichia coli [34]
  inhibition of growth at 12 µg/mL: 22.6%
Salmonella typhimurium [35]
  inhibition of growth at 0.24 µg/mL: 3.9%
Escherichia coli [36]
  inhibition of growth at 2.4 µg/mL: 2.1%
